ERp5 block: inhibitors of human ERp5; Q15084; ERp5 insulin aggregation, absorbance 650 nm, 90 min; inhibition, % at 9.99 µM; actives 0.05% (n = 350,000); AID 651711;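 active = mean replicate inhibition above about 25%, with every replicate also reaching it, limit read from the data, passing the limit was not always enough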
Target sequence (Q15084 whole entry, looked up): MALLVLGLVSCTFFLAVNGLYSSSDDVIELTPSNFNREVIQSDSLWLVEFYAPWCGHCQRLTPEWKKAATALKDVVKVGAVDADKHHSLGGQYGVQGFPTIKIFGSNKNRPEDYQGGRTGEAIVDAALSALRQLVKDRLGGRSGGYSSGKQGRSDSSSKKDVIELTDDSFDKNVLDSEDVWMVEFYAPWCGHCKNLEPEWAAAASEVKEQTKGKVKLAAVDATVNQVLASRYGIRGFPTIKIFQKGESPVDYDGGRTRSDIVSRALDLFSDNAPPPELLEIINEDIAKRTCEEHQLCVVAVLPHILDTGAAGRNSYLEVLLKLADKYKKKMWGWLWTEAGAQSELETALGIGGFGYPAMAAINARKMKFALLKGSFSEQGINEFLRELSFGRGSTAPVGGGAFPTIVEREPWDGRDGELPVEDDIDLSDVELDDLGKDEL
PDI turbidity: inhibitors of human protein disulfide isomerase. actives 0.052% (n = 350,000). P07237. PDI insulin aggregation turbidity, A650, 90 min. inhibition, % at 10 µM;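 active = mean inhibition across replicates of 30% or more, whatever share of single replicates reach that level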
CAL PDZ FP-1: blocks peptide binding to the human CAL PDZ domain. actives 0.92% (n = 300,000). inhibition, % at 24.9 µM. purified CAL PDZ, TMR-peptide fluorescence polarization, 1 h. AID 602252. Q9HD26;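 active = mean inhibition of at least 30% with at least half of replicates also reaching 30%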;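 also: 0% = DMSO neutral control and 100% = excess unlabeled competitor peptide PRC23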
RAD54 branch: RAD54 (human) branch migration inhibition; RAD54 Holliday junction branch migration, FAM/BHQ fluorescence; inhibition, % at 10.4 µM; actives 0.14% (n = 360,000); AID 602329;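 active = mean normalized replicate activity at least 40 and at least half of replicates scoring 40 or more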;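 also: 0% = median of neutral control wells and 100% = median of positive control wells; inhibitors cause a drop in the FAM fluorescence signal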
CAL PDZ FP-2: blocks peptide binding to human CAL PDZ domain; Q9HD26; purified CAL PDZ, TMR-peptide fluorescence polarization, 1 h; inhibition, % at 20 µM; actives 0.02% (n = 330,000);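 active = highest replicate inhibition of at least 40%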;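 also: plate controls were DMSO neutral control wells for no effect and unlabeled competitor peptide control wells for full effect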
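material = purified tagged CAL PDZ domain construct (CerCALP) | buffer or medium = sodium phosphate/NaCl buffer pH 7.4 with TCEP, IgG, Thesit | reagent = TMR-labelled reporter peptide T*-PRC34 bound in PDZ groove | incubation = 1 h room-temperature incubation prior to read | measured by = fluorescence polarization (mP) | evaluation = percent inhibition from loss of millipolarization | control set = unlabelled peptide and DMSO controls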
RAD52 anneal inh: blocks human RAD52 DNA annealing. P43351. actives 0.46% (n = 360,000). AID 651710. recombinant RAD52 DNA annealing, FRET fluorescence. inhibition, % at 18.7 µM;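 active = every replicate showing at least 50% inhibition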
RAD52 DNA ctr: DNA binding artifact in RAD52 counter-screen; shares compounds with RAD52 anneal inh; AC50, µM; Salmon sperm DNA/acridine orange FP displacement; actives 8% (n = 1,000);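 active = fitted half-maximal concentration for signal loss at or below twice the highest dose tested, in every separate run, actives reach about 64 µM in these data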
Active calls of the source: *; i = inactive; ? = inconclusive; . = no result shown; ! = a repeat was not active. Sampled rows, rich in hits. Any-hit rate of the full collection: about 1%.

SMILES	ERp5 block	PDI turbidity	CAL PDZ FP-1	RAD54 branch	CAL PDZ FP-2	RAD52 anneal inh	RAD52 DNA ctr
CCN(CC)CCNc1ncnc2c1sc1nc(N3CCCC3)c3c(c12)CC(C)(C)OC3	1	0	-2	.	0	79*	i
CCNC(=O)C[C@@H]1CC[C@@H]2[C@H](COc3ccc(NC(=O)Nc4ccccc4C)cc3C(=O)N2C)O1	2	.	.	-8	.	3	.
O=C(Nc1ccccc1)N1CCCCN2[C@H](CO)[C@H](c3ccc(-c4ccccc4F)cc3)[C@@H]2C1	-2	.	.	12	.	-5	.
C[C@H]1CN([C@@H](C)CO)C(=O)c2cc(NS(=O)(=O)c3cccs3)ccc2O[C@H]1CN(C)Cc1ccncc1	3	.	.	-1	.	10	.
Cn1c(=O)c([N+](=O)[O-])c(NCc2ccccc2)c2ccccc21	.	-5	-2	3	-3	.	.
O=C(C[C@H]1CC[C@@H]2[C@H](COC[C@@H](O)CN2S(=O)(=O)c2ccccc2)O1)N1CCOCC1	2	.	.	-7	.	19	.
CCC(=O)N1[C@@H](CO)[C@@H](c2ccc(-c3ccc(F)cc3)cc2)C12CN(C(C)=O)C2	-3	.	.	.	.	-17	.
COc1ccc(S(=O)(=O)Nc2ccc3c(c2)C(=O)N([C@@H](C)CO)C[C@@H](C)[C@H](CN(C)C(=O)Nc2cccc4ccccc24)OCCCC[C@H](C)O3)cc1	.	.	.	-1	.	.	.
CN(C)CCCNC(=O)C[C@H]1C[C@H](C(=O)N2CCOCC2)[C@@]2(CCC3CCCC3)c3[nH]c4cc(-c5ccco5)ccc4c3CCN2C1=O	11	13	-2	29	0	52*	i
CCCC#Cc1cnc2c(c1)C(=O)N([C@@H](C)CO)C[C@H](C)[C@@H](CN(C)C(=O)Cc1cccnc1)O2	8	.	.	5	.	10	.
Cc1ccc(NCCN(C)C)c2c(=O)c3cc(O)ccc3sc12	14	1	2	.	6	84*	12µM*
Cc1cccc(N(CC(=O)NCc2ccc3c(c2)OCO3)C(=O)CCC(=O)Nc2ccccn2)c1	.	-4	.	0	-1	.	.
COCC(=O)Nc1ccc2c(c1)[C@H]1C[C@@H](CC(=O)NCCN3CCCCC3)O[C@H](CO)[C@H]1O2	1	.	.	-7	.	20	.
CCN(CC)CCNc1ncnc2c1sc1nc(N3CCOCC3)c3c(c12)CCCC3	-1	-4	-12	.	-7	66*	65µM*
C/C=C/c1ccc2c(c1)O[C@H](CN(C)Cc1ccc(F)cc1)[C@@H](C)CN([C@@H](C)CO)S2(=O)=O	4	.	.	-12	.	-2	.
CCN(CC)CCCNC(=O)c1csc(Nc2cccc3ccccc23)n1	-5	4	.	23	0	92*	i
COc1cc(CNC(C)c2ccccc2)cc(Br)c1OCc1ccc(F)cc1 (centres undefined)	3	-1	-9	-5	0	54*	i
COc1ccc(C(C)(C)C)cc1NC(=O)COC(=O)c1cnc(C)cn1	4	1	3	-8	-1	-9	.
CCN1CCN(Cc2ccc(NC(=O)c3ccc(C)c(NC(=O)c4cccc5[nH]ccc45)c3)cc2C(F)(F)F)CC1	0	-1	6	7	-1	89*!	i
Cc1cc(C)c(CN2CCN(CCCn3cnc(C(=O)Nc4ccc(C)c(C)c4)n3)CC2)c(C)c1	6	-1	-4	5	-1	56*	i
CC1CC2(C)Oc3ccccc3C3OCC1(CO)C(C)C32 (centres undefined)	-4	-2	-2	0	-2	-4	.
Cc1cc(C(C)(C)CC(C)(C)C)ccc1OCCOCC[N+](C)(C)Cc1ccccc1	7	23	-7	33	0	91*	?
Cc1cc(N2CCN(C)CC2)nc2ccc(NC(=S)N3CCN(c4ccc(Cl)cc4)CC3)cc12	7	12	-2	20	-1	90*	i
O=C(N/N=C/c1ccccc1O)c1ccncc1	-5	-13	2	5	-1	-19	.
CO[C@@H]1CN(C)C(=O)c2ccc(NC(=O)C3CCC3)cc2OC[C@H](C)N(Cc2ccncc2)C[C@H]1C	1	.	.	1	.	-5	.
SMILES	ERp5 block	PDI turbidity	CAL PDZ FP-1	RAD54 branch	CAL PDZ FP-2	RAD52 anneal inh	RAD52 DNA ctr
CCN(CC)CCNC(=O)c1cc2c(-c3cccc(OC)c3)nn(C)c2s1	-2	-2	-7	.	-5	68*	i
Cc1ccc(-c2csc(NC(=O)CSc3nc4ccccc4c(=O)n3CCCN(C)C)n2)cc1	-1	-74	6	.	-4	91*	i
Cc1cccn2c(=O)c3cc(C(N)=S)c(=N)n(CCCN4CCOCC4)c3nc12	-7	2	-4	.	0	86*	i
COc1ccc(NC(=O)Nc2ccc3c(c2)C(=O)N([C@@H](C)CO)C[C@@H](C)[C@@H](CN(C)C(=O)NC(C)C)OCCCC[C@H](C)O3)cc1	-8	.	.	6	.	0	.
Cn1nc(C(=O)Nc2ccc(Cl)c(S(=O)(=O)N3CCOCC3)c2)c2ccccc2c1=O	0	1	0	-8	-2	-7	.
CC[C@@H](C)[C@@H]1CN([C@@H](CN2CCC[C@H]2CN2C(N)=NC[C@H]2CC(C)C)C(C)C)C(=N)N1CCc1ccc(Cl)c(Cl)c1	3	12	0	14	-6	50*	i
COc1ccccc1NC(=O)N[C@@H]1CC[C@H](CCNC(=O)Cc2ccccn2)O[C@@H]1CO	-1	.	.	-4	.	-17	.
CN(CCc1ccccc1)c1cc2c(c3c1ccn3C)C1CCC2C1 (centres undefined)	3	.	.	5	.	64*	i
O=C(Nc1ccc(F)cc1)Nc1ccc(S(=O)(=O)N2CCCC2)cc1	2	1	-4	8	-1	-23	.
COc1ccc(-c2csc(N(CCCN(C)C)C(=O)c3ccccc3Cl)n2)cc1	0	0	-10	22	.	53*	i
NC(=O)[C@@H]1CCCCNc2c(F)cc([N+](=O)[O-])cc2C(=O)N[C@@H](CCCN=C(N)N)C(=O)NCC(=O)N1	0	11	0	10	0	61*	i
CCN(CC)CCn1c2ccccc2c2n[nH]c(=S)nc21	-1	1	-5	24	0	73*	i
C/C=C/c1cnc2c(c1)C(=O)N([C@@H](C)CO)C[C@@H](C)[C@H](CN(C)C(=O)Cc1ccccc1)O2	-4	.	.	4	.	6	.
COC(=O)C1=CN(Cc2ccc(C)cc2)C=C(C(=O)OC)C1c1cc(OC)c(OC)c(OC)c1	-1	1	-3	2	-1	95*	i
CN1CCN(CCCN2c3ccccc3Sc3ccc(C(F)(F)F)cc32)CC1	-4	4	-3	21	0	50*!	i
COc1ccc2c3c(n(C)c2c1)[C@H](CO)N(S(C)(=O)=O)CC31CCN(CC2CCCCC2)CC1	-4	.	.	.	.	18	.
Clc1ccc2c(N/N=C/c3ccc(Br)cc3)ccnc2c1	-4	-8	-2	-8	-1	-8	.
CCCCNC(=O)CCC(=O)Nc1ccc2nc(N3CCN(C)CC3)cc(C)c2c1	2	1	2	6	0	-2	.
